Measured values from ChEMBL document CHEMBL1148342, “Synthesis, X-ray crystal structures, stabilities, and in vitro cytotoxic activities of new heteroarylacrylonitriles” (J Med Chem, 2004).

Assays:
[1] = test system: 5637; assay: Growth inhibition against human 5637 cell lines; type: functional, cell-based
Outline: (§1)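 Cells were grown in RPMI-1640 with 2 g/L NaHCO3 and 10% FCS at 37 °C in 5% CO2, seeded at 1000 cells/well, and dosed 24 h later at five geometric dilutions for 96 h of continuous exposure. Cells were then glutaraldehyde-fixed and stained with crystal violet, with OD read at 570 nm. IC50 was taken from the dose–response data.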

[2] = test system: SISO; assay: Cytotoxic activity against human SISO cell line at 20 uM; type: functional
Outline: (§2)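 Cells in RPMI-1640 with 10% FCS were seeded (1000 cells/well; KYSE-510 500, LCLC-103H 250), then exposed 24 h later for 96 h. Read-out was crystal violet staining of glutaraldehyde-fixed cells at OD 570 nm. Growth (%) = (OD treated − OD at drug addition)/(OD control − OD at drug addition) × 100.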

[3] = test system: SISO; assay: Growth inhibition against human SISO cell lines; type: functional, cell-based; outline: as §1
[4] = test system: RT-4; assay: Growth inhibition against human RT-4 cell lines; type: functional, cell-based; outline: as §1
[5] = test system: 5637; assay: Cytotoxic activity against human 5637 cell line at 20 uM expressed as percent growth value; type: functional; outline: as §2
[6] = test system: DAN-G; assay: Growth inhibition against human DAN-G cell lines; type: functional, cell-based; outline: as §1
[7] = test system: LCLC-103H cell line; assay: Growth inhibition against human LCLC-103H cell lines; type: functional, cell-based
Outline: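 LCLC-103H cells were grown in RPMI-1640 with 2 g/L NaHCO3 and 10% FCS (5% CO2, 37 °C) and plated at 250 cells/well. After 24 h, five geometric dilutions were applied continuously for 96 h. Fixation was with glutaraldehyde, followed by crystal violet staining and OD at 570 nm. IC50 came from the dose–response curves.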

[8] = test system: MCF7; assay: Growth inhibition against human MCF-7 cell lines; type: functional, cell-based
Outline: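 MCF-7 was cultured in RPMI-1640 with 2 g/L NaHCO3, 10% FCS, 1 mM pyruvate, MEM salts and amino acids. Plating was 1000 cells/well, then after 24 h, 96 h of continuous exposure at five geometric dilutions. Crystal violet staining of glutaraldehyde-fixed cells was read at 570 nm, and IC50 was derived from the dose–response data.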

[9] = test system: KYSE-70 cell line; assay: Growth inhibition against human KYSE-70 cell lines; type: functional, cell-based; outline: as §1
[10] = test system: KYSE-70 cell line; assay: Cytotoxic activity against human KYSE-70 cell line at 20 uM expressed as percent growth value; type: functional; outline: as §2
[11] = test system: YAPC; assay: Compound was tested for growth inhibition against human YAPC cell lines; type: functional, cell-based; outline: as §1
[12] = test system: KYSE-520 cell line; assay: Growth inhibition against human KYSE-520 cell lines; type: functional, cell-based; outline: as §1
[13] = test system: RT-112; assay: Growth inhibition against human RT-112 cell lines; type: functional, cell-based; outline: as §1
[14] = test system: KYSE-510 (human); assay: Growth inhibition against human KYSE-510 cell lines
[15] = test system: TERT-RPE1; assay: Compound was tested for growth inhibition against human h-TERTRPE1 cell lines; type: functional, cell-based
Outline: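 The noncancerous hTERT-immortalized epithelial line h-TERT-RPE1 was grown in DMEM/F-12 with 2 g/L NaHCO3 and 10% FCS (37 °C, 5% CO2) and seeded at 1000 cells/well. Substance was added 24 h later at five geometric dilutions for 96 h continuously. The read-out was crystal violet staining after glutaraldehyde fixation, OD 570 nm, with IC50 from dose–response.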

[16] = test system: KYSE-510; assay: Cytotoxic activity against human KYSE-510 cell line at 20 uM expressed as percent growth value; type: functional; outline: as §2
[17] = test system: LCLC-103H cell line; assay: Cytotoxic activity against human LCLC-103H cell line at 20 uM expressed as percent growth value; type: functional; outline: as §2

Compound `N#C/C(=C\c1ccc(C(F)(F)F)cc1)c1nc2ccccc2[nH]1` has an IC50 ([1]; Homo sapiens) of 12200 nM, an Activity [2] of 61.8 and an IC50 ([3]; Homo sapiens, SISO) of 14000 nM. It also gave an IC50 ([4]; Homo sapiens, RT-4) of 16300 nM, an Activity [5] of 34.4 and an IC50 ([6]; Homo sapiens, DAN-G) of 17600 nM. The IC50 ([7]; Homo sapiens, LCLC-103H) was 1600 nM, the IC50 ([8]; Homo sapiens, MCF7) was 9110 nM and the IC50 ([9]; Homo sapiens, KYSE-70) was 15600 nM. It also gave an Activity [10] of 69.7.

`N#C/C(=C\c1ccco1)c1nc2ccccc2[nH]1` showed an Activity [2] of 106.1, an Activity [5] of 86.1 and an Activity [10] of 56.6.

`N#C/C(=C\c1ccc([N+](=O)[O-])s1)c1n[nH]c(-c2ccccc2)n1` gave an IC50 ([11]; Homo sapiens, YAPC) of 320 nM, an IC50 ([1]; Homo sapiens) of 480 nM and an Activity [2] of -9.9. For the same compound, the IC50 ([12]; Homo sapiens, KYSE-520) was 570 nM, the IC50 ([3]; Homo sapiens, SISO) was 890 nM and the IC50 ([13]; Homo sapiens, RT-112) was 830 nM. It also gave an IC50 ([4]; Homo sapiens, RT-4) of 1030 nM, an IC50 ([6]; Homo sapiens, DAN-G) of 420 nM and an IC50 ([7]; Homo sapiens, LCLC-103H) of 540 nM. For the same compound, the IC50 ([8]; Homo sapiens, MCF7) was 680 nM, the IC50 ([9]; Homo sapiens, KYSE-70) was 350 nM and the IC50 ([14]; Homo sapiens, KYSE-510) was 630 nM. It also gave an IC50 ([15]; Homo sapiens, RPE-1) of 420 nM, an Activity [16] of -21.7 and an Activity [17] of -6.5.

`N#C/C(=C\c1ccc(C#N)cc1)c1nc2ccccc2[nH]1` gave an Activity [2] of 99.2, an Activity [5] of 75.6 and an Activity [10] of 99.3.

`N#C/C(=C\c1ccc([N+](=O)[O-])cc1)c1nc2ccccc2[nH]1` was tested, and the Activity [2] was 99.2, the Activity [5] was 73.9 and the Activity [10] was 88.

Work on `N#C/C(=C\c1ccc([N+](=O)[O-])s1)c1n[nH]c(Cc2ccccc2)n1` yielded an IC50 ([11]; Homo sapiens, YAPC) of 360 nM, an IC50 ([1]; Homo sapiens) of 320 nM and an Activity [2] of -8.7. It also gave an IC50 ([12]; Homo sapiens, KYSE-520) of 290 nM, an IC50 ([3]; Homo sapiens, SISO) of 780 nM and an IC50 ([13]; Homo sapiens, RT-112) of 650 nM. For the same compound, the IC50 ([4]; Homo sapiens, RT-4) was 590 nM, the IC50 ([6]; Homo sapiens, DAN-G) was 500 nM and the IC50 ([7]; Homo sapiens, LCLC-103H) was 310 nM. For the same compound, the IC50 ([8]; Homo sapiens, MCF7) was 420 nM, the IC50 ([9]; Homo sapiens, KYSE-70) was 420 nM and the IC50 ([14]; Homo sapiens, KYSE-510) was 530 nM. For the same compound, the IC50 ([15]; Homo sapiens, RPE-1) was 510 nM, the Activity [16] was -21.3 and the Activity [17] was -8.4.

For `N#C/C(=C\c1ccc(Cl)s1)c1nc2ccccc2[nH]1`, the IC50 ([1]; Homo sapiens) was 22400 nM, the Activity [2] was 102.2 and the IC50 ([3]; Homo sapiens, SISO) was over 20000 nM. The IC50 ([4]; Homo sapiens, RT-4) was over 20000 nM, the Activity [5] was 44.6 and the IC50 ([6]; Homo sapiens, DAN-G) was over 20000 nM. For the same compound, the IC50 ([7]; Homo sapiens, LCLC-103H) was 1970 nM and the Activity [17] was 13.4.

`N#C/C(=C\c1csc([N+](=O)[O-])c1)c1nc2ccccc2[nH]1` was tested, and the IC50 ([1]; Homo sapiens) was over 20000 nM, the Activity [2] was 82.3 and the IC50 ([3]; Homo sapiens, SISO) was over 20000 nM. It also gave an IC50 ([4]; Homo sapiens, RT-4) of over 20000 nM, an Activity [5] of 80 and an IC50 ([6]; Homo sapiens, DAN-G) of over 20000 nM. The IC50 ([7]; Homo sapiens, LCLC-103H) was 1420 nM, the IC50 ([15]; Homo sapiens, RPE-1) was over 5000 nM and the Activity [17] was 8.6.

For `Cc1n[nH]c(/C(C#N)=C/c2ccc([N+](=O)[O-])s2)n1`, the IC50 ([11]; Homo sapiens, YAPC) was 410 nM, the IC50 ([1]; Homo sapiens) was 220 nM and the Activity [2] was -8.8. For the same compound, the IC50 ([12]; Homo sapiens, KYSE-520) was 600 nM, the IC50 ([3]; Homo sapiens, SISO) was 510 nM and the IC50 ([13]; Homo sapiens, RT-112) was 670 nM. It also gave an IC50 ([4]; Homo sapiens, RT-4) of 900 nM, an IC50 ([6]; Homo sapiens, DAN-G) of 570 nM and an IC50 ([7]; Homo sapiens, LCLC-103H) of 330 nM. It also gave an IC50 ([8]; Homo sapiens, MCF7) of 380 nM, an IC50 ([9]; Homo sapiens, KYSE-70) of 440 nM and an IC50 ([14]; Homo sapiens, KYSE-510) of 560 nM. For the same compound, the IC50 ([15]; Homo sapiens, RPE-1) was 690 nM, the Activity [16] was -21.3 and the Activity [17] was -8.4.

Work on `N#C/C(=C\c1ccc([N+](=O)[O-])s1)c1nc2ccccc2[nH]1` yielded an IC50 ([11]; Homo sapiens, YAPC) of 160 nM, an IC50 ([1]; Homo sapiens) of 150 nM and an Activity [2] of 18. It also gave an IC50 ([12]; Homo sapiens, KYSE-520) of 110 nM, an IC50 ([3]; Homo sapiens, SISO) of 310 nM and an IC50 ([13]; Homo sapiens, RT-112) of 360 nM. The IC50 ([4]; Homo sapiens, RT-4) was 270 nM, the IC50 ([6]; Homo sapiens, DAN-G) was 320 nM and the IC50 ([7]; Homo sapiens, LCLC-103H) was 170 nM. For the same compound, the IC50 ([8]; Homo sapiens, MCF7) was 160 nM, the IC50 ([9]; Homo sapiens, KYSE-70) was 160 nM and the IC50 ([14]; Homo sapiens, KYSE-510) was 330 nM. It also gave an IC50 ([15]; Homo sapiens, RPE-1) of 390 nM, an Activity [16] of 20.5 and an Activity [17] of -6.5.

For `COc1cc([C@@H]2c3cc4c(cc3[C@@H](O[C@@H]3O[C@@H]5CO[C@@H](C)O[C@H]5[C@H](O)[C@H]3O)[C@H]3COC(=O)[C@H]23)OCO4)cc(OC)c1O` [ETOPOSIDE], the IC50 ([11]; Homo sapiens, YAPC) was 1320 nM, the IC50 ([1]; Homo sapiens) was 530 nM and the IC50 ([12]; Homo sapiens, KYSE-520) was 410 nM. The IC50 ([3]; Homo sapiens, SISO) was 150 nM, the IC50 ([13]; Homo sapiens, RT-112) was 220 nM and the IC50 ([4]; Homo sapiens, RT-4) was 1330 nM. For the same compound, the IC50 ([6]; Homo sapiens, DAN-G) was 380 nM, the IC50 ([8]; Homo sapiens, MCF7) was 540 nM and the IC50 ([9]; Homo sapiens, KYSE-70) was 790 nM. The IC50 ([14]; Homo sapiens, KYSE-510) was 700 nM and the IC50 ([15]; Homo sapiens, RPE-1) was 90 nM.

For CISPLATIN, the IC50 ([11]; yapc) was 6030 nM, the IC50 [1] was 310 nM and the IC50 ([12]; kyse-520) was 5070 nM. It also gave an IC50 ([3]; siso) of 200 nM, an IC50 ([13]; rt-112) of 2140 nM and an IC50 ([4]; rt-4) of 3700 nM. It also gave an IC50 ([6]; dan-g) of 1390 nM, an IC50 ([7]; lclc-103h) of 1630 nM and an IC50 ([8]; mcf7) of 740 nM. For the same compound, the IC50 ([9]; kyse-70) was 1490 nM, the IC50 ([14]; kyse-510) was 880 nM and the IC50 ([15]; tert-rpe1) was 3040 nM.
